Bioassay records deposited in PubChem by Broad Institute.
DENV2 CPE = inhibitors of DENV2 cytopathic effect; DENV2-infected cells, cytopathic effect rescue, plate reader; AID 651640; CPE inhibition, % at 9.99 µM; 1.7% of 350,000 active; in the data active = CPE inhibition above about 20%, passing the limit was not always enough; inconclusive = no clear call, values can overlap the other calls; tested in BHK-21 cells;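 note: 0% = median of neutral control wells and 100% = median of positive control wells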
rRNA inh HTS = selective bacterial rRNA inhibition in E. coli; E. coli WT GFP vs humanized-ribosome RFP mutants, fluorescence, 24 h; active compounds read low; DMSO median 0, no signal -100; GFP signal change (wild-type ribosome), % (test concentration not listed); 1.6% of 350,000 active; AID 720706;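 active = significant combined selectivity score with lowered wild-type GFP, culture density cut under 30%, mutant RFP and density less affected; inactive = any of these conditions unmet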
S100A4 inh HTS = blocks human S100A4 binding to myosin IIA peptide; inhibition, % at 10.7 µM; 0.14% of 360,000 active; AID 652163; P26447; S100A4/TAMRA-MyoIIA peptide fluorescence polarization;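 active = mean inhibition of at least 70% across replicates, with every replicate also reaching that level; inconclusive = mean inhibition reaches 70% but some replicates fall short; inactive = mean inhibition below 70%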
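Assay system: human S100A4 monomer with TAMRA-labelled myosin IIA peptide / Buffer or medium: Calcium-containing HEPES buffer, pH 7.2 / Reagent: TAMRA-labelled myosin IIA heavy-chain peptide probe, 5 nM / Compound: one dose per compound / Timing: polarization read 5 min after assay mix addition, stable 5–60 min / Benchmarks: neutral control DMSO, positive control TFP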
AF4-AF9 inh = MLL-AF4/AF9 protein interaction inhibition; P42568; AlphaScreen, biotin-AF4 peptide binding to FLAG-AF9; inhibition, % at 10 µM; 0.47% of 350,000 active;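 active = every replicate reaching a set inhibition limit, whatever the replicate mean, cut at about 25% in these data; inconclusive = mean inhibition reaches that limit but some replicates miss it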;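 note: 0% = plate neutral control median and 100% = total signal loss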
Target sequence (P42568 whole entry, looked up): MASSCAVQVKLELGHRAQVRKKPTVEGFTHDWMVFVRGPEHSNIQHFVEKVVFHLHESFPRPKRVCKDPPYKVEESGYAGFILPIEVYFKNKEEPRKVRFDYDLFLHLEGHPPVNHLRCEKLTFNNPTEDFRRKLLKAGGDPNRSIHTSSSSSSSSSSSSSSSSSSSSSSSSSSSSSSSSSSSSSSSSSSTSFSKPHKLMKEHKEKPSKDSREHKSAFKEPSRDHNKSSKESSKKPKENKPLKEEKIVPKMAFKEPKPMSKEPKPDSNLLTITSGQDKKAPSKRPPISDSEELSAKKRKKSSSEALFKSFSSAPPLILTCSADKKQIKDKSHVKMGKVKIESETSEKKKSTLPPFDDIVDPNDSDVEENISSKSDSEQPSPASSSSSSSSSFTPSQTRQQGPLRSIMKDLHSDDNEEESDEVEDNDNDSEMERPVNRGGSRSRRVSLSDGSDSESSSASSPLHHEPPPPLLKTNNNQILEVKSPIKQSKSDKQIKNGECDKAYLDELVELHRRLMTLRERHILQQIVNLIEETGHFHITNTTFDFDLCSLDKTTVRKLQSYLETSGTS
Cneo AK release = causes C. neoformans cell lysis. adenylate kinase release luminescence, 4 h; normalised: neutral wells 0, clomiphene wells 100. lysis activity, % at 15 µM. 0.2% of 360,000 active. AID 651654;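 active = mean lysis activity across replicates of at least 80%, whatever share of replicates individually reach that level; inactive = mean lysis activity below 80%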
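Schedule: static 4 h at 37 °C with compound, 1 h detection; system: C. neoformans cells; benchmarks: Clomiphene as positive control; buffer or medium: fresh YPD medium; measure: luminescence rise reflecting yeast cell lysis; measured by: luminescent adenylate kinase detection reagent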
PfHsp90 set2 = reduces growth (ATP signal) of yeast expressing P. falciparum Hsp90. S. cerevisiae expressing PfHsp90, BacTiter-Glo ATP, 48 h; yeast lacking PDR1 and PDR3 efflux regulators. inhibition, % at 9.4 µM. 0.32% of 310,000 active. AID 504621;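 active = every replicate shows inhibition above about 80%, whatever the replicate mean, limit read from the data; inconclusive = mean inhibition reaches the set limit but some replicate falls short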;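 note: 0% = DMSO neutral controls and 100% = 20 µM radicicol positive controls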
An asterisk follows results filed as active. Shown are actives, neighbours in structure and some others; about 3.2% of the full set was active somewhere.

CN(C)c1ccc(C(c2ccc(N(C)C)cc2)c2ccc([N+](=O)[O-])cc2)cc1 was read as DENV2 CPE -6.1, rRNA inh HTS -6.3, S100A4 inh HTS -2.9, AF4-AF9 inh 27.3*, Cneo AK release 2.0 and PfHsp90 set2 30.7.
For CN(C)c1ccc(CNS(=O)(=O)c2ccc3c(c2)C(C)(C)C(=O)N3C)cc1 the results were DENV2 CPE 48.5*, rRNA inh HTS 2.5, S100A4 inh HTS -10.8, AF4-AF9 inh -0.3, Cneo AK release 0.6 and PfHsp90 set2 2.3.
For COC(=O)CCc1cccc(CCC(=O)OC)c1 the results were DENV2 CPE 46.0*, rRNA inh HTS 6.1, S100A4 inh HTS -0.5, AF4-AF9 inh -7.5, Cneo AK release 5.3 and PfHsp90 set2 -16.0.
C[C@H](CO)N1C[C@H](C)[C@H](CN(C)S(=O)(=O)c2ccc(Cl)cc2)OCCCC[C@H](C)Oc2ccc(NC(=O)C3CCCCC3)cc2C1=O was read as DENV2 CPE 17.0, rRNA inh HTS -1.3, S100A4 inh HTS 3.2, AF4-AF9 inh -0.5 and Cneo AK release 3.8.
`CCCC(=O)Nc1ccc2c(c1)C(=O)N(C)[C@H]1CC[C@@H](CC(=O)NCC3CCCCC3)O[C@H]1CO2` gave DENV2 CPE 12.9, rRNA inh HTS -2.6, S100A4 inh HTS 13.0, AF4-AF9 inh 0.5 and Cneo AK release -0.5.
`CCN(CC)CCNc1ccc(CO)c2oc3cc(Cl)ccc3c(=O)c12` gave DENV2 CPE 64.0*, rRNA inh HTS -0.3, S100A4 inh HTS -1.1, AF4-AF9 inh 9.5 and Cneo AK release 0.6.
CN1CCN(C(=O)C[C@@H]2CC[C@H]3[C@@H](COc4ccc(NC(=O)C5CC5)cc4C(=O)N3C)O2)CC1 was read as DENV2 CPE 15.1, rRNA inh HTS -1.8, S100A4 inh HTS -6.4, AF4-AF9 inh -0.7 and Cneo AK release -1.1.
`O=c1c2ccccc2nc(COc2ccccc2)n1/N=C/c1ccc(O)c(O)c1` gave rRNA inh HTS -30.6*, S100A4 inh HTS -4.8, AF4-AF9 inh 12.8, Cneo AK release -6.4 and PfHsp90 set2 16.7.
N#C[C@H]1[C@@H](c2ccc(C3=CCCCC3)cc2)[C@H](CO)N1S(=O)(=O)c1cccc(F)c1 was read as DENV2 CPE -11.3, rRNA inh HTS 0.6, S100A4 inh HTS -6.2, AF4-AF9 inh 3.7 and Cneo AK release -1.0.
Screening COc1cccc(CN2CC3(C2)CN(C(=O)C2CC2)[C@H](CO)c2c3c3ccc(OC)cc3n2C)c1 returned DENV2 CPE -3.9, rRNA inh HTS 0.4 and AF4-AF9 inh 27.3*.
Screening C[C@H](CO)N1C[C@H](C)[C@@H](CN(C)S(C)(=O)=O)Oc2ccc(NS(=O)(=O)c3ccccc3)cc2CC1=O returned DENV2 CPE 70.2*, rRNA inh HTS 5.7, S100A4 inh HTS -6.5, AF4-AF9 inh 4.1 and Cneo AK release 13.7.
For O=C(c1ccccc1)c1ccc(OCCOCCN2CCN(Cc3ccccc3)CC2)cc1 the results were DENV2 CPE -3.1, rRNA inh HTS -36.5*, S100A4 inh HTS -6.0, AF4-AF9 inh 11.8 and PfHsp90 set2 -12.1.
`COc1cccc(C(=O)N2C[C@H]3[C@@H](c4ccccc42)[C@H](CO)N3C(=O)c2ccc(F)cc2)c1` gave DENV2 CPE 26.7*, rRNA inh HTS 3.2, S100A4 inh HTS 7.2, AF4-AF9 inh -2.9 and Cneo AK release -0.5.
Cc1noc(C)c1S(=O)(=O)N(C)C[C@@H]1Oc2ccc(NS(=O)(=O)c3cccs3)cc2CC(=O)N([C@H](C)CO)C[C@@H]1C was read as DENV2 CPE 5.9, rRNA inh HTS 1.7, S100A4 inh HTS -0.8, AF4-AF9 inh 5.7 and Cneo AK release 2.0.
`CC(C)NC(=O)Nc1cccc2c1O[C@@H](CN(C)S(=O)(=O)c1ccc(F)cc1)[C@@H](C)CN([C@@H](C)CO)C2=O` gave DENV2 CPE -9.2, rRNA inh HTS -6.5, S100A4 inh HTS -1.0, AF4-AF9 inh -0.1 and Cneo AK release 3.3.
For Cc1nnc(N/N=C/c2cc(C)n(-c3ccc(F)cc3)c2C)n1N the results were rRNA inh HTS -15.8, S100A4 inh HTS -1.7, AF4-AF9 inh 53.6* and PfHsp90 set2 -41.7.
